According to ChEMBL document CHEMBL3585265, “Bacteria-Derived Compatible Solutes Ectoine and 5α-Hydroxyectoine Act as Intestinal Barrier Stabilizers to Ameliorate Experimental Inflammatory Bowel Disease” (J Nat Prod, 2015):
Calls of active or inactive are those of the source. No cut-off for these calls is given here.

Legend:
[1] = system: Rattus norvegicus; test: Anti-colitis activity in Wistar rat assessed as suppression of TNBS-induced body weight reduction at 50 to 300 mg/kg, po qd administered for 1 week starting 48 hrs post TNBS induction; type: functional, organism-based
In short: (§1)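 Male Wistar rats (150–200 g) were fasted 36 h, then given 100 mg/kg TNBS in 0.25 mL 50% ethanol rectally under light ether, with the catheter tip 8 cm from the anus. Oral dosing was in 1 mL per 200 g rat. Rats were killed 24 h after the last dose. Body weight was taken before induction and before necropsy. Ulcer area in the distal 8 cm colon was measured planimetrically (cm2). Colon mass index is colon weight/body weight (mg/g). Mean of ≥6 animals ± SEM.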

[2] = system: Rattus norvegicus; test: Anti-colitis activity in Wistar rat assessed as reduction of TNBS-induced ulcerative area at 50 to 300 mg/kg, po qd administered for 1 week starting 48 hrs post TNBS induction (reference value: 4.9 cm2); type: functional; in short: as §1
[3] = system: Rattus norvegicus; test: Anti-colitis activity in Wistar rat assessed as reduction of TNBS-induced colon mass index at 50 mg/kg, po qd administered for 1 week starting 48 hrs post TNBS induction (reference value: 7.9 mg/g); type: functional; in short: as §1
[4] = system: Rattus norvegicus; test: Anti-colitis activity in Wistar rat assessed as reduction of TNBS-induced myeloperoxidase activity at 50 mg/kg, po qd administered for 1 week starting 48 hrs post TNBS induction by spectrophotometric analysis; type: functional, organism-based
In short: (§2)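 TNBS colitis in male Wistar rats: 100 mg/kg TNBS in 0.25 mL 50% ethanol, instilled 8 cm into the colon after a 36 h fast. Oral dosing in 1 mL per 200 g rat. Rats were killed 24 h after the last dose. The distal 8 cm colon was rinsed in ice-cold saline and homogenized 10% (w/v) in ice-cold bidistilled water. Mean of ≥6 animals ± SEM.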

[5] = system: Rattus norvegicus; test: Anti-colitis activity in Wistar rat assessed as suppression of TNBS-induced reduction of colonic GSH level at 50 to 300 mg/kg, po qd administered for 1 week starting 48 hrs post TNBS induction by spectrophotometric analysis; type: functional, organism-based
In short: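 TNBS colitis in male Wistar rats: 100 mg/kg TNBS in 0.25 mL 50% ethanol given rectally. Colon was taken 24 h after the last oral dose and homogenized 10% (w/v) in ice-cold water. Homogenate was deproteinized with ice-cold 5% sulfosalicylic acid and spun at 3000 rpm for 20 min; GSH was read spectrophotometrically in the supernatant. Mean of ≥6 animals ± SEM.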

[6] = system: Rattus norvegicus; test: Anti-colitis activity in Wistar rat assessed as suppression of TNBS-induced colonic TNF-alpha level at 50 to 100 mg/kg, po qd administered for 1 week starting 48 hrs post TNBS induction by ELISA; type: functional, organism-based; in short: as §2
[7] = system: Rattus norvegicus; test: Anti-colitis activity in Wistar rat assessed as suppression of TNBS-induced colonic IL-1beta level at 50 to 100 mg/kg, po qd administered for 1 week starting 48 hrs post TNBS induction by ELISA; type: functional, organism-based; in short: as §2
[8] = system: Rattus norvegicus; test: Anti-colitis activity in Wistar rat assessed as suppression of TNBS-induced fecal calprotectin level at 100 mg/kg, po qd administered for 1 week starting 48 hrs post TNBS induction by ELISA; type: functional, organism-based
In short: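 Feces were collected before sacrifice from 4 randomly chosen TNBS-colitis rats per group, suspended 1:10 in extraction buffer and incubated 90 min at room temperature. Calprotectin (S100A8/S100A9) was measured by ELISA, with samples incubated 90 min at room temperature. Samples were run in duplicate and medians taken.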

[9] = system: Rattus norvegicus; test: Anti-colitis activity in Wistar rat assessed as reduction of TNBS-induced colon mass index at 100 mg/kg, po qd administered for 1 week starting 48 hrs post TNBS induction (reference value: 7.9 mg/g); type: functional; in short: as §1
[10] = system: Rattus norvegicus; test: Anti-colitis activity in Wistar rat assessed as reduction of TNBS-induced myeloperoxidase activity at 100 mg/kg, po qd administered for 1 week starting 48 hrs post TNBS induction by spectrophotometric analysis; type: functional, organism-based
[11] = system: Rattus norvegicus; test: Toxicity in Wistar rat assessed as effect on colonic GSH level at 100 mg/kg, po qd administered for 1 week by spectrophotometric analysis; type: organism-based, Colon; conditions: in vivo, 168 h
In short: (§3)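 Normal male Wistar rats (150–200 g) underwent the same rectal procedure with saline in place of TNBS. They received water or 100 mg/kg compound orally once daily for 1 week and were killed 24 h after the last dose. The distal 8 cm colon was weighed and homogenized 10% (w/v) in ice-cold bidistilled water. Body weight was taken before instillation and before necropsy.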

[12] = system: Rattus norvegicus; test: Anti-colitis activity in Wistar rat assessed as suppression of TNBS-induced colonic TNF-alpha level at 50 to 300 mg/kg, po qd administered for 1 week starting 48 hrs post TNBS induction by ELISA; type: functional, organism-based
In short: (§4)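 TNBS/ethanol colitis in male Wistar rats, as described; oral once-daily treatment for 1 week beginning 48 h post-induction, sacrifice 24 h after final dose. Distal 8 cm colon excised, rinsed in ice-cold saline, homogenized 10% (w/v) in ice-cold bidistilled water; aliquot assayed for TNF-α and IL-1β by ELISA. At least 6 animals per group, mean ± SEM.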

[13] = system: Rattus norvegicus; test: Anti-colitis activity in Wistar rat assessed as suppression of TNBS-induced colonic IL-1beta level at 50 to 300 mg/kg, po qd administered for 1 week starting 48 hrs post TNBS induction by ELISA; type: functional, organism-based; in short: as §4
[14] = system: Rattus norvegicus; test: Toxicity in Wistar rat assessed as effect on colonic ICAM1 level at 100 mg/kg, po qd administered for 1 week by ELISA; type: organism-based, Colon; conditions: in vivo, 168 h; in short: as §3
[15] = system: Rattus norvegicus; test: Toxicity in Wistar rat assessed as decrease in Hsp70 level at 100 mg/kg, po qd administered for 1 week by ELISA; type: organism-based; conditions: in vivo, 168 h; in short: as §3
[16] = system: Rattus norvegicus; test: Toxicity in Wistar rat assessed as decrease in Hsp70 level at 50 to 300 mg/kg, po qd administered for 1 week starting 48 hrs post TNBS induction by ELISA; type: organism-based; conditions: in vivo; in short: as §2
[17] = system: Rattus norvegicus; test: Toxicity in Wistar rat assessed as effect on body weight at 100 mg/kg, po qd administered for 1 week; type: organism-based; conditions: in vivo, 168 h; in short: as §3
[18] = system: Rattus norvegicus; test: Toxicity in Wistar rat assessed as effect on colon mass index at 100 mg/kg, po qd administered for 1 week; type: organism-based; conditions: in vivo, 168 h; in short: as §3
[19] = system: Rattus norvegicus; test: Toxicity in Wistar rat assessed as effect on myeloperoxidase activity at 100 mg/kg, po qd administered for 1 week by spectrophotometric analysis; type: organism-based; conditions: in vivo, 168 h; in short: as §3
[20] = system: Rattus norvegicus; test: Toxicity in Wistar rat assessed as effect on TNF-alpha level at 100 mg/kg, po qd administered for 1 week by ELISA; type: organism-based; conditions: in vivo, 168 h; in short: as §3
[21] = system: Rattus norvegicus; test: Toxicity in Wistar rat assessed as effect on IL-1beta level at 100 mg/kg, po qd administered for 1 week by ELISA; type: organism-based; conditions: in vivo, 168 h; in short: as §3
[22] = system: Rattus norvegicus; test: Anti-colitis activity in Wistar rat assessed as suppression of TNBS-induced body weight reduction at 300 mg/kg, po qd administered for 1 week starting 48 hrs post TNBS induction; type: functional, organism-based
In short: (§5)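 Adult male Wistar rats (150−200 g), fasted 36 h, received 0.25 mL 50% (v/v) ethanol containing 100 mg/kg TNBS, instilled 8 cm into colon under light ether. Oral dosing (water vehicle, 1 mL per 200 g) once daily for 1 week from 48 h; sacrifice 24 h after last dose. Body weight recorded before induction and before necropsy. Distal 8 cm colon weighed; mass index as mg/g body weight. n ≥ 6, mean ± SEM.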

[23] = system: Rattus norvegicus; test: Anti-colitis activity in Wistar rat assessed as reduction of TNBS-induced colon mass index at 300 mg/kg, po qd administered for 1 week starting 48 hrs post TNBS induction; type: functional, organism-based; in short: as §5
[24] = system: Rattus norvegicus; test: Anti-colitis activity in Wistar rat assessed as suppression of TNBS-induced reduction of colonic GSH level at 300 mg/kg, po qd administered for 1 week starting 48 hrs post TNBS induction by spectrophotometric analysis; type: functional, organism-based
In short: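 Colitis induced rectally with 100 mg/kg TNBS in 50% ethanol; oral dosing daily for 1 week from 48 h later. Colon homogenate (10% w/v, ice-cold water) deproteinized with ice-cold 5% sulfosalicylic acid, centrifuged 3000 rpm 20 min; supernatant used for spectrophotometric reduced glutathione estimation. n ≥ 6, mean ± SEM.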

[25] = system: Rattus norvegicus; test: Toxicity in Wistar rat assessed as decrease in Hsp70 level at 300 mg/kg, po qd administered for 1 week starting 48 hrs post TNBS induction by ELISA; type: organism-based; conditions: in vivo; in short: as §2

SMILES | Activity [1] | Activity [2] | Activity [5] | Activity [8] | Activity [11] | Activity [14] | Activity [15] | Activity [16] | Activity [17] | Activity [18] | Activity [19] | Activity [20] | Activity [21] | further results
CC1=N[C@H](C(=O)O)[C@@H](O)CN1 | Active | 1.3 cm2 | inactive | Active |  |  |  |  |  |  |  |  |  | Activity [3]: 4 mg/g; Activity [4]: Active; Activity [6]: Active; Activity [7]: Active
CC1=N[C@H](C(=O)O)CCN1 | Active | 1.2 cm2 | inactive | Active | Non-toxic | Non-toxic | Toxic | Toxic | Non-toxic | Non-toxic | Non-toxic | Non-toxic | Non-toxic | Activity [9]: 4.3 mg/g; Activity [10]: Active; Activity [12]: Active; Activity [13]: Active
CC1=NC[C@H](O)[C@@H](C(=O)O)N1 |  |  |  |  | Non-toxic | Non-toxic | Toxic | Toxic | Non-toxic | Non-toxic | Non-toxic | Non-toxic | Non-toxic | 
O=C(O)c1cc(/N=N/c2ccc(S(=O)(=O)Nc3ccccn3)cc2)ccc1O [SULFASALAZINE] |  |  |  |  |  |  |  |  |  |  |  |  |  | Activity [22]: Active; Activity [23]: Active; Activity [24]: inactive; Activity [25]: Toxic
